Data from ChEMBL document CHEMBL1155675, “New triterpenoid sulfates from the red alga Tricleocarpa fragilis” (J Nat Prod, 2000).

Legend:
HT-29 = assay: Cytotoxicity against human HT29 cells; assay type: functional, cell-based
P388 = assay: Cytotoxicity against mouse P388 cells; assay type: functional, cell-based
[1] = Cytotoxicity against human MEL28 cells; assay type: functional, cell-based; conditions: SK-MEL-28
A549 = assay: Cytotoxicity against human A549 cells; assay type: functional, cell-based
Artemia [2] = assay: Toxicity against brine shrimp assessed as immobilization at 17 ug/ml; assay type: organism-based; conditions: in vivo
Outline: (§1)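 Brine shrimp immobilization was scored in a 96-well plate format and reported as percent immobilization with 90% confidence intervals. Where both monovalent and divalent cation salts of a sulfate were isolated, the divalent cation salt was the one tested.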

Artemia [3] = assay: Toxicity against brine shrimp assessed as immobilization at 50 ug/ml; assay type: organism-based; conditions: in vivo; outline: as §1

Row | SMILES | IC50 (HT-29) [µg/mL] | IC50 (P388) [µg/mL] | IC50 [1] [µg/mL] | IC50 (A549) [µg/mL] | Activity (Artemia [2]) [%] | Activity (Artemia [3]) [%]
1 | COC(=O)[C@]1(C)[C@@H](OS(=O)(=O)[O-])CC[C@]23C[C@]24CC[C@]2(C)[C@@H]([C@H](C)CC(=O)C=C(C)C)CC[C@@]2(C)[C@@H]4CC[C@@H]13.COC(=O)[C@]1(C)[C@@H](OS(=O)(=O)[O-])CC[C@]23C[C@]24CC[C@]2(C)[C@@H]([C@H](C)CC(=O)C=C(C)C)CC[C@@]2(C)[C@@H]4CC[C@@H]13.[Mg+2] | > 10 | > 10 | > 10 | > 10 |  | 
2 | CC(C)=C[C@H](O)C[C@@H](C)[C@H]1CC[C@@]2(C)[C@@H]3CC[C@H]4C(C)(C)[C@@H](OS(=O)(=O)O)CC[C@@]45C[C@@]35CC[C@]12C | > 2 | > 2 | > 2 | > 2 |  | 
3 | CC(C)=C[C@H](O)C[C@@H](C)[C@H]1CC[C@@]2(C)[C@@H]3CC[C@H]4[C@](C)(CO)[C@@H](OS(=O)(=O)O)CC[C@@]45C[C@@]35CC[C@]12C | > 10 | > 10 | > 10 | > 10 | 47.1 | 
4 | COC(=O)[C@]1(C)[C@@H](OS(=O)(=O)[O-])CC[C@]23C[C@]24CC[C@]2(C)[C@@H]([C@H](C)CC(=O)C=C(C)C)CC[C@@]2(C)[C@@H]4CC[C@@H]13.COC(=O)[C@]1(C)[C@@H](OS(=O)(=O)[O-])CC[C@]23C[C@]24CC[C@]2(C)[C@@H]([C@H](C)CC(=O)C=C(C)C)CC[C@@]2(C)[C@@H]4CC[C@@H]13.[Ca+2] | > 10 | > 10 | > 10 | > 10 |  | 
5 | COC(=O)[C@]1(C)[C@@H](OS(=O)(=O)O)CC[C@]23C[C@]24CC[C@]2(C)[C@@H]([C@H](C)CC(=O)C=C(C)C)CC[C@@]2(C)[C@@H]4CC[C@@H]13 | > 10 | > 10 | > 10 | > 10 |  | 
6 | COC(=O)[C@@H]1[C@@H](OS(=O)(=O)O)CC[C@]23C[C@]24CC[C@]2(C)[C@@H]([C@H](C)CC(=O)C=C(C)C)CC[C@@]2(C)[C@@H]4CC[C@@H]13 | > 1 | > 1 | > 1 | > 1 |  | 
7 | COC(=O)[C@@H]1[C@@H](OS(=O)(=O)O)CC[C@]2(C)C3=C(CC[C@@H]12)[C@]1(C)CC[C@H]([C@H](C)CC(=O)C=C(C)C)[C@@]1(C)CC3 | > 1 | > 1 | > 1 | > 1 |  | 35.5
8 | CC(C)=CC(=O)C[C@@H](C)[C@H]1CC[C@@]2(C)[C@@H]3CC[C@H]4[C@](C)(CO)[C@@H](OS(=O)(=O)O)CC[C@@]45C[C@@]35CC[C@]12C | > 2 | > 2 | > 2 | > 2 |  | 
9 | CC(C)=CC(=O)C[C@@H](C)[C@H]1CC[C@@]2(C)[C@@H]3CC[C@H]4C(C)(C)[C@@H](OS(=O)(=O)O)CC[C@@]45C[C@@]35CC[C@]12C | > 10 | > 10 | > 10 | > 10 |  | 
10 | COC(=O)[C@@H]1[C@@H](OS(=O)(=O)O)CC[C@]23C[C@]24CC[C@]2(C)[C@@H]([C@H](C)C[C@@H](O)C=C(C)C)CC[C@@]2(C)[C@@H]4CC[C@@H]13 | > 1 | > 1 | > 1 | > 1 |  | 39.1
11 | COC(=O)[C@@H]1[C@@H](OS(=O)(=O)O)CC[C@]2(C)C3=C(CC[C@@H]12)[C@]1(C)CC[C@H]([C@H](C)C[C@@H](O)C=C(C)C)[C@@]1(C)CC3 | > 2 | > 2 | > 2 | > 2 |  | 
12 | COC(=O)[C@]1(C)[C@@H](OS(=O)(=O)O)CC[C@]23C[C@]24CC[C@]2(C)[C@@H]([C@H](C)C[C@@H](O)C=C(C)C)CC[C@@]2(C)[C@@H]4CC[C@@H]13 | > 10 | > 10 | > 10 | > 10 | 55.7 | 
13 | COC(=O)[C@]1(C)[C@@H](OS(=O)(=O)[O-])CC[C@]23C[C@]24CC[C@]2(C)[C@@H]([C@H](C)CC(=O)C=C(C)C)CC[C@@]2(C)[C@@H]4CC[C@@H]13.[Na+] | > 10 | > 10 | > 10 | > 10 |  | 
